Screening results from PubChem.
A selection: hits, their analogues and other compounds. The true share with any hit is near 2.9%.
PAX8 inh HTS: inhibitors of PAX8 transcriptional activity in RMG-I cells | inhibition, % at 12.6 µM | actives 1.2% (n = 360,000) | AID 652154 | RMG-I TPO-luciferase reporter, SteadyGlo, 24 h;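 active means mean replicate inhibition at least 60% with every replicate also reaching 60%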;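 further: luciferase light reporting Pax8 driven TPO promoter activity; plate controls were median of neutral control wells for no effect and mitoxantrone controls for full effect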
CDK5 p35 inh: blocks human CDK5/p35 kinase activity; Q00535+Q15078; Recombinant CDK5/p35, ADP-Glo luminescence, 60 min; inhibition, % at 10 µM; actives 0.01% (n = 330,000);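 active means highest replicate inhibition of at least 50% and at least 75% of replicates reaching 50%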;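 further: plate controls were DMSO neutral control for no effect and GW8510 at 10 µM for full effect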
Target sequence (Q00535 whole entry, looked up): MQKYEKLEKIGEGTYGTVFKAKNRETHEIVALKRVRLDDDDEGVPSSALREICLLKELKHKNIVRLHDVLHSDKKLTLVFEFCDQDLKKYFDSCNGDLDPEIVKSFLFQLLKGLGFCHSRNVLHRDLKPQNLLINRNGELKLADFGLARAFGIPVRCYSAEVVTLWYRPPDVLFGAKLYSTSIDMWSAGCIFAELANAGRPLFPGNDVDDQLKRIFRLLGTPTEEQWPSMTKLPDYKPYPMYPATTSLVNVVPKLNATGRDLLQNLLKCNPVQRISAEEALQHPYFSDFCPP
Target sequence (Q15078 whole entry, looked up): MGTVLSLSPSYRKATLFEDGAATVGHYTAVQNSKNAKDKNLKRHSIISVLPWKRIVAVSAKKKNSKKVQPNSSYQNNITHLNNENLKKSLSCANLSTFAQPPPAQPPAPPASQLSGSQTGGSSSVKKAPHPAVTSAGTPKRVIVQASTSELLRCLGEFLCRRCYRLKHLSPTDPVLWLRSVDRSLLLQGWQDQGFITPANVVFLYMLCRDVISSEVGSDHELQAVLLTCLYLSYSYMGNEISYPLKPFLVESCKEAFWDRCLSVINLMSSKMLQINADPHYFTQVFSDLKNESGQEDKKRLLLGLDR
Cneo AK release: causes C. neoformans cell lysis. adenylate kinase release luminescence, 4 h; normalised: neutral wells 0, clomiphene wells 100. lysis activity, % at 15 µM. actives 0.2% (n = 360,000). AID 651654;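 active means mean lysis activity across replicates of at least 80%, whatever share of replicates individually reach that level; inactive means mean lysis activity below 80%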
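Assay system: Cryptococcus neoformans yeast cells / Dosing: single-point compound dose / Timing: 4 h at 37 °C static, read 1 h later / Measured by: luminescence of released adenylate kinase using an AK detection reagent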
INS-1E GSIS act: GLuc luminescence reporter in INS-1E cells, primary screen for activators of glucose-dependent secretion of insulin; AID 743287; actives 0.61% (n = 370,000); INS-1E GLuc reporter insulin secretion, 2-3 h; activation, % at 16.6 µM;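 active means lowest replicate activation of at least 40%, so every replicate reaches that level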;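 further: 0% = median of neutral control wells and 100% = median of IBMX positive control wells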
dFosB act: enhances mouse delta FosB homodimer DNA binding; P13346; purified delta FosB, TAMRA-CDK5 oligo fluorescence polarization; percent of positive-control signal above neutral wells; activation, % at 25 µM; actives 0.99% (n = 340,000); AID 493131;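 active means mean activation above about 17%, with every replicate also reaching it, limit read from the data, passing the limit was not always enough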
HIV Env fusion: HIV envelope-mediated fusion inhibition; inhibition, % at 12.3 µM; AID 651610; HeLa-JRFL Env/CEM21 cell fusion, luciferase; actives 1.1% (n = 360,000);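 active means mean replicate inhibition score of at least 50 and every replicate individually at or above 50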;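 further: 0% = plate neutral controls and 100% = maraviroc near 300 nM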
Numbers without * were called inactive; · = no result given; ! = a repeat was not active; [ ] = remark or other dose.

SMILES	PAX8 inh HTS	CDK5 p35 inh	Cneo AK release	INS-1E GSIS act	dFosB act	HIV Env fusion
CO[C@@H](CN(C)Cc1cc(F)ccc1F)[C@@H](C)CN([C@H](C)CO)S(=O)(=O)c1ccc(F)cc1	5.3	·	102.3*	·	·	17.0[16.7 µM]
C[C@@H]1CCCCO[C@@H](CN(C)C(=O)Nc2ccccc2)[C@H](C)CN([C@H](C)CO)C(=O)c2cc(NC(=O)Nc3ccc(C(F)(F)F)cc3)ccc2O1	85.6*	·	·	9.9	·	·
CCCC(=O)Nc1ccc2c(c1)OC[C@@H](C)N(Cc1ccccn1)C[C@@H](C)[C@H](OC)CN(C)C2=O	-27.8	·	94.4*	1.6	·	-15.0[16.7 µM]
COc1ccccc1C(=O)N1CCN(C(=O)c2oc3ccc(C)cc3c2C)CC1	8.8	-9.0	-3.2	-21.6	-6.9	65.9*
CCc1ccc(/C=C/c2c[nH]c3ccccc23)[n+](CC)c1	66.8*	-0.9	·	-14.1	-7.1	50.7
O=C(C1CCC(CNc2nc(=S)[nH]c3ccccc23)CC1)N1CCN(c2ccccn2)CC1 (stereo not given)	·	-1.3	1.1	-17.3	-6.5	65.4*
CC1(C(=O)Nc2ccc(Cl)c(Cl)c2)CCN1Cc1ccccc1OC(F)F (stereo not given)	-11.7	·	-0.1	-2.8	·	14.5
C[C@@H]1CN([C@@H](C)CO)C(=O)Cc2cc(NC(=O)c3ccncc3)ccc2O[C@@H]1CN(C)Cc1ccc(Cl)c(Cl)c1	26.3	·	-2.7	-22.3	·	-22.4[16.7 µM]
COc1ccc(NC(=O)N2CC(=O)N3[C@H](C2)[C@H](c2ccc(/C=C/c4ccccc4)cc2)[C@@H]3CO)cc1	105.4*	·	·	-9.5	·	·
Cc1ccc(NC(=O)c2ccc(-c3nn(C)c(=O)c4ccccc34)cc2)cc1	·	-0.2	-0.6	-21.0	5.1	74.6*
CCOc1ccc(S(=O)(=O)NCc2ccncc2)cc1	·	-0.6	-4.3	·	-0.8	84.8*
CCCCC(C(=O)NC1CCCC1)N(C(=O)c1snc(C(N)=O)c1N)c1ccc(OCC)cc1 (stereo not given)	6.9	1.4	-0.8	-16.2	-8.8	6.0
O=C(C[C@@H]1CC[C@@H](NC(=O)Nc2cccc(F)c2)[C@H](CO)O1)NCC1CC1	10.6	·	23.1	3.7	·	6.6[16.7 µM]
C[C@@H]1CN([C@@H](C)CO)C(=O)Cc2cc(NC(=O)c3ccncc3)ccc2O[C@H]1CN(C)Cc1ccc(Cl)c(Cl)c1	31.9	·	14.5	-18.0	·	72.7*[16.7 µM]
Clc1ccc(OCCOCCNCc2ccccc2)cc1Cl	-0.2	0.8	13.8	-11.8	-3.2	55.5*
O=C(CNC(=S)N(Cc1ccc(F)cc1)C1CCCCC1)NCC1CCCO1 (stereo not given)	3.4	-4.9	·	9.0	2.8	-11.6
C[C@@H]1CN([C@H](C)CO)C(=O)c2cc(NC(=O)NC3CCCCC3)ccc2O[C@@H](C)CCCCO[C@H]1CN(C)Cc1ccc(C(=O)O)cc1	-4.3	·	-0.1	-5.1	·	15.3[16.7 µM]
O=C(c1ccc(C(F)(F)F)cc1)N1CCC(=O)N(C(COCc2ccccc2)Cc2ccccc2)CC1 (stereo not given)	3.2	-2.2	3.0	·	5.8	63.3*
Cc1ccc2c(c1)C(=C(C#N)C#N)CCN2	-2.2	3.7	·	-7.4	-2.6	76.1*
COc1ccc(NC(=O)N(C)C[C@H]2Oc3c(NS(=O)(=O)c4cccs4)cccc3C(=O)N([C@H](C)CO)C[C@H]2C)cc1	·	·	4.6	7.2	·	·
C[C@@H]1CCCCO[C@@H](CN(C)C(=O)CCCN(C)C)[C@@H](C)CN([C@@H](C)CO)C(=O)c2cc(NS(=O)(=O)c3ccc(F)cc3)ccc2O1	-21.9	·	-1.6	7.8	·	7.0[16.7 µM]
Nc1c(Cl)cc2c(c1Br)Cc1ccccc1-2	2.1	-1.6	-0.7	9.3	-0.6	-3.7
CNC(=O)C[C@H]1C(=O)N(c2ccc(OC)cc2)C[C@@H]1C	7.5	·	·	3.5	·	6.7
Oc1ccc(F)c2cccnc12	94.5*	-1.8	0.6	0.7	-3.6	2.3
O=C(C[C@H]1CC[C@H]2[C@@H](COC[C@@H](O)CN2C(=O)c2ccc(F)cc2)O1)N1CCOCC1	-15.1	·	105.0*	4.7	·	·
SMILES	PAX8 inh HTS	CDK5 p35 inh	Cneo AK release	INS-1E GSIS act	dFosB act	HIV Env fusion
COc1ccc(Cl)cc1NC(=O)CN(C)C(=O)Cn1[nH]c(=O)c2ccccc2c1=O	-93.9	-0.3	-0.6	56.9	-12.1	5.9
O=C(C[C@@H]1C[C@@H]2c3cc(NS(=O)(=O)c4ccc(F)cc4)ccc3O[C@@H]2[C@@H](CO)O1)NCc1ccc(-c2ccccc2)cc1	87.4*	·	-34.4	·	·	25.3[16.7 µM]
Cc1ccc(S(=O)(=O)N(C)C[C@H]2Oc3ccc(NC(=O)Cc4cn(C)c5ccccc45)cc3CC(=O)N([C@@H](C)CO)C[C@@H]2C)cc1	-23.9	·	-1.3	4.4	·	1.1[16.7 µM]
CC(C)c1cccc(NC(=O)C[C@H]2CC[C@H]3[C@@H](COc4ccc(NC(=O)NCc5ccccc5)cc4C(=O)N3C)O2)c1	63.5*	·	-4.6	-6.4	·	·
Cn1cnc(S(=O)(=O)N[C@H]2CC[C@@H](CC(=O)NCC3CCCCC3)O[C@@H]2CO)c1	·	·	50.3	5.0	·	·
COc1cc2cc(C(=O)N(C)Cc3ccccc3)[nH]c2cc1OC	14.0	-0.2	-0.5	-0.2	2.8	-15.1
C[C@H]1CN([C@@H](C)CO)C(=O)Cc2cc(NC(=O)Cc3cn(C)c4ccccc34)ccc2O[C@H]1CN(C)S(=O)(=O)c1ccccc1	-10.6	·	0.3	2.3	·	67.1*[16.7 µM]
O=C(C[n+]1cc(-c2ccccc2)n2c1CCCCC2)c1ccc(Br)cc1	8.6	2.3	·	1.3	2.9	-5.8
C[C@@H]1CN([C@@H](C)CO)C(=O)c2cc(NC(=O)Nc3ccc(F)cc3)ccc2O[C@@H]1CN(C)C(=O)Nc1cccc2ccccc12	74.8*	·	2.4	-5.0	·	·
COc1cccc(S(=O)(=O)N(C)C[C@@H]2OCc3cnnn3CCCC(=O)N([C@H](C)CO)C[C@H]2C)c1	6.5	·	0.1	9.0	·	-6.6
CCC(=O)N1C[C@@H](C)[C@H](OC)CN(C)C(=O)c2ccc(NC(=O)c3ccc(OC)cc3)cc2OC[C@H]1C	·	·	0.5	10.2	·	-24.7[16.7 µM]
CCCC(=O)N1CC2(C1)CN(S(C)(=O)=O)[C@@H](CO)c1c2c2ccc(OC)cc2n1C	39.5	·	·	12.1	·	·
CC1(C)Cc2c(sc3nc(SCC(=O)NCc4ccco4)n(-c4ccccc4)c(=O)c23)CS1	·	-0.3	·	·	2.0	·
C=CCN(Cc1ccc(OC)c(OC)c1)C(=O)c1cc2cc(F)ccc2[nH]1	11.5	1.0	-1.3	9.5	1.4	76.1*
O=C(O)CC(NC(=O)C1c2ccccc2Oc2ccccc21)c1ccc(OC2CCCC2)cc1 (stereo not given)	121.2*	-0.8	·	-10.0	-2.6	18.4
CCCCc1c(-c2ccccc2OC)ncn1Cc1ccccc1C	13.3	·	·	186.4*	·	14.0
COc1ccc(CCNc2oc(-c3ccc(OC)c(OC)c3)nc2P(=O)(OC)OC)cc1OC	·	1.1	·	67.9*	-3.2	·
